Measurements taken from PMC9624299 (ACS chemical biology, 2022).

Assays:
linearized pBR322 DNA = assay: DNA cross-linking/alkylation assay; assay type: biochemical; conditions: linearized pBR322 DNA 150 ng, 37 °C, Tris pH 8.5, 15 h, agarose gel
In short: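 pBR322 was linearised with EcoRI, purified and taken up in 10 mM Tris-Cl pH 8.5. DNA (150 ng) was incubated with test compound (DMSO, 5% v/v) at 37 °C for 15 h. Cisplatin and MMS served as positive controls. Samples were denatured 15 min at 4 °C in NaOH-containing sucrose/bromophenol blue buffer (no NaOH for non-denatured controls). Gels were run on 1% neutral agarose with ethidium bromide in TBE, 124 V, 1 h.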

U87 cells = assay: Cell viability assay; assay type: cell-based, human; conditions: 7 days; for IC50: U87, no MGMT expression, MGMT(−)/MMR(+), Alamar Blue; for cytotoxicity (in words): U87
In short: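 Cells were cultured in EMEM with 10% FBS and 1% pen-strep (37 °C, 5% CO2), seeded and allowed to adhere 3 h. Test compound was added in DMSO (1% final). After 7 days of incubation, viability was read by Alamar Blue, with raptinal 20 μM as dead control. IC50 taken from dose–response curves; n ≥ 3, SEM.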

T98G cells = assay: Cell viability assay; assay type: cell-based, human; conditions: for IC50 / cytotoxicity (in words): T98G
In short: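 T98G cells were cultured in EMEM/10% FBS/1% pen-strep at 37 °C, 5% CO2, seeded and allowed to adhere. Where indicated, cells were pretreated 3 h with the MGMT inhibitor O6BG. Test compound was then added in DMSO (1% final). After 7 days, viability was read by Alamar Blue, with raptinal 20 μM as dead control; n ≥ 3, SEM.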

[1] = tested on: Salmonella typhimurium TA100 strain; assay: Ames test, TA100; assay type: cell-based; conditions: 30 μM, 5 days, no S9 activation, wells per 96
In short: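 TA100 S. typhimurium was grown overnight, then dispensed into 96-well plates (microplate Ames format) with test compound, growth medium and colorimetric indicator, without S9 activation. Plates were incubated 5 days, and the number of wells per plate showing revertant growth was scored by colour change.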

GL261 cells [2] = assay: Quantitation of O6-guanine DNA adducts in cells; assay type: cell-based, mouse; conditions: 100, 300 or 500 μM, 8 h, LC–MS/MS
In short: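 GL261 cells were plated at 1 × 10^6 per well and exposed to test compound at 100, 300 or 500 μM (1% DMSO) for 8 h. Genomic DNA was extracted, then precipitated with sodium acetate and ethanol. DNA (10 μg) was hydrolysed to deoxynucleosides (37 °C, 6 h). O6-alkyl-dG was quantified by LC–MS/MS against a synthetic standard; n ≥ 3.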

glioblastoma = conditions: GBM patients, TMZ added to RT; cited from earlier work
U118MG cells = assay: Cell viability assay, U118MG; assay type: cell-based; conditions: MGMT-expressing
[3] = aqueous solution, PBS, pH 7.4, 37 °C; cited from earlier work
D54 cells = assay: Quantitation of O6-guanine DNA adducts in cells; assay type: cell-based; conditions: D54, MGMT-negative; LC–MS/MS
A172 cells = assay: Quantitation of O6-guanine DNA adducts in cells; assay type: cell-based; conditions: A172, MGMT-negative; LC–MS/MS
GL261 cells [4] = assay: Cell viability assay, GL261; assay type: cell-based; conditions: Mus musculus, GL261, 168 h
In short: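 Cells were grown in DMEM with 10% FBS and 1% pen-strep at 37 °C, 5% CO2, seeded and allowed to adhere. After 3 h, test compound was added in DMSO (1% final). Cells were incubated 7 days, and viability was assessed by Alamar Blue, with raptinal 20 μM as dead control.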

HCT116 cells = assay: Cell viability assay, HCT116; assay type: cell-based
In short: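 HCT116 cells were grown in RPMI with 10% FBS and 1% pen-strep (37 °C, 5% CO2), seeded and allowed to adhere. Cells were tested with or without O6BG pretreatment. Test compound was added in DMSO (1% final) after 3 h. After 7 days, viability was read by Alamar Blue, with raptinal 20 μM as dead control.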

[5] = same schedule (once-per-day over five days); cited from earlier work
[6] = Assessment of hematological toxicity; assay type: in vivo, CD-1 IGS mice; conditions: mice, single 125 mg/kg IV dose, 7 days
[7] = Hydrolytic stability studies; assay type: physicochemical; conditions: for hydrolytic stability, percentage of prodrug remaining after 2 h: HPLC
In short: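 Compound (100 μM) was incubated in PBS at 37 °C, pH 7.4 (also pH 7 and 8). Aliquots taken at set time points were analysed by HPLC. Peak areas were compared with t0 to give percent prodrug remaining, including at 2 h.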

D341 Med cells = assay: Cell viability assay, D341 Med medulloblastoma; assay type: cell-based; conditions: Homo sapiens, 168 h
In short: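 D341 Med medulloblastoma cells were grown in EMEM with 20% FBS and 1% pen-strep (37 °C, 5% CO2). Cells were seeded and compound was added in DMSO (1% final) after 3 h. Incubation lasted 7 days, and viability was read by Alamar Blue, with raptinal 20 μM as dead control.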

GBM cell lines = assay: Cell viability assay; assay type: cell-based; conditions: 7 days
In short: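 Panel lines were seeded and allowed to adhere 3 h, then dosed with test compound in DMSO (1% final) and incubated at 37 °C, 5% CO2 for 7 days. Viability was read by Alamar Blue, with raptinal 20 μM as dead control. IC50 values are from n ≥ 3, SEM.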

[8] = cited from earlier work
[9] = tested on: Escherichia coli WP2 uvrA pKM101 strain; assay: Ames test, WP2 uvrA pKM101; assay type: cell-based; conditions: 30 μM
In short: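 E. coli WP2 uvrA pKM101 tester strain was run in the 96-well microplate version of the Ames test following the kit maker's instructions. Test compound was added at the indicated concentrations.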

GL261 MGMT+ cells = assay: Cell viability assay, GL261 MGMT+; assay type: cell-based, mouse
RKO cells = assay: Cell viability assay, RKO colon cancer; assay type: cell-based
BBB permeability = assay type: in vivo, CD-1 IGS mice; conditions: mice, 25 mg/kg IV, 15 min
In short: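 CD-1 IGS mice received 25 mg/kg by lateral tail vein in 5% DMSO, 10% Tween-20 and 85% SBE-βCD (30% w/v in water), and were killed at 15 min. Blood was taken, then mice were saline-perfused. Serum was acidified with 8.5% H3PO4. Brains were acidified (0.3% H3PO4), frozen, homogenised and centrifuged. Levels were measured by LC–MS/MS and used for brain:serum ratio; ≥3 mice/cohort.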

GBM = conditions: intracranial murine model of GBM; cited from earlier work
[10] = high MGMT expression, MGMT(+)/MMR(+), 7 days, Alamar Blue

CC#CCn1nnc2c(C(N)=O)ncn2c1=O [Compound 19]
DNA alkylation (in words) (linearized pBR322 DNA): Trace DNA alkylation | DNA interstrand cross-linking (in words) (linearized pBR322 DNA): definitively absent | IC50 (U87 cells): 37 µM | IC50 (T98G cells; [10]): 110 µM

CC(C)(C)n1nnc2c(C(N)=O)ncn2c1=O [Compound 5]
cytotoxicity (in words) (U87 cells): inactive | cytotoxicity (in words) (T98G cells; 7 days): inactive

Cn1nnc2c(C(N)=O)ncn2c1=O [TMZ, temozolomide]
revertant (mutated) colonies [1]: 35/96 | O6-alkyl-2′-deoxyguanosine adducts (O6-Me-dG for TMZ, O6-Prop-dG for CPZ) (GL261 cells [2]): dose-dependent increase | overall patient survival (glioblastoma): 15 months | survival benefit vs RT alone (glioblastoma): ≤ 8 month | effect of MGMT inhibitor pretreatment on cell death (U118MG cells): cell death potentiation | half-life in vitro [3]: 1.5 to 2 h | DNA alkylation (in words) (linearized pBR322 DNA): cause DNA streaking | O6-dG alkylation adducts (D54 cells): dose-dependent increase in methyl adducts | O6-dG alkylation adducts (A172 cells): dose-dependent increase in methyl adducts | IC50 (GL261 cells [4]): 120 µM | IC50 (T98G cells; Homo sapiens, 168 h): > 550 µM | loss of activity in T98G relative to U87 (T98G cells; IC50 T98G vs U87): > 10 fold | effect of MGMT inhibitor pretreatment on cell death (T98G cells; T98G pretreated (3 h) with O6BG vs non-pretreated): dramatic potentiation of cell death | effect of MGMT inhibitor pretreatment on cytotoxicity (HCT116 cells; HCT116 pretreated with O6BG): negligible potentiation | IC50 (HCT116 cells; Homo sapiens, HCT-116, 168 h): > 800 µM | reported MTD [5]: ~ 66 mg/kg | white blood cell, lymphocyte and neutrophil counts (in words) [6]: depletions in white blood cells, lymphocytes, and neutrophils | hydrolytic stability, percentage of prodrug remaining after 2 h ([7]; PBS pH 7.4, 37 °C): 40% | half-life at 100 μM ([7]; PBS, pH 7.4): ~1.5 h | IC50 (D341 Med cells): 460 µM | difference in IC50 values between MGMT-negative and positive cell lines (GBM cell lines; expanded GBM panel): > 6 fold | half-life in vivo (t1/2) ([8]; human patients, human pharmacokinetics): 1.5 to 2 h | cerebral spinal fluid concentration as percentage of plasma concentration ([8]; humans, average): about 20% | mutagenicity (in words) [9]: highly mutagenic | revertant colonies ([9]; wells per 96): 95/96 | effect of MGMT inhibitor pretreatment on cell death (GL261 MGMT+ cells; GL261 MGMT+ pre-treated with lomeguatrib): potentiation of cell death | IC50 (GL261 MGMT+ cells; Mus musculus, GL261, 168 h): > 1000 µM | IC50 (RKO cells; Homo sapiens): > 1000 µM | effect of MGMT inhibitor pretreatment on cell death (RKO cells; MGMT-expressing, MGMT inhibitor): cell death potentiation

NC(=O)c1ncn2c(=O)[nH]nnc12 [Compound 1]
cytotoxicity (in words) (U87 cells): unable to induce cell death | cytotoxicity (in words) (T98G cells; 7 days): unable to induce cell death

CCn1nnc2c(C(N)=O)ncn2c1=O [Compound 2]
IC50 (U87 cells): 470 µM | cytotoxicity (in words) (U87 cells): much less active than TMZ | cytotoxicity (in words) (T98G cells; 7 days): much less active than TMZ

N.N.[Cl][Pt][Cl] [cisplatin]
DNA interstrand cross-linking (in words) (linearized pBR322 DNA): prevent the full denaturation of double-stranded DNA

C#CCn1nnc2c(C(N)=O)ncn2c1=O [Compound 10]
brain:serum ratio (BBB permeability): 0.06 ± 0.01 ng/g:ng/mL | IC50 (U87 cells): 29 µM | IC50 (T98G cells; [10]): 77 µM | efficacy in an intracranial efficacy model (in words) (GBM): limited efficacy | half-life ([7]; PBS pH 7.4, 37 °C): ~ 30 min | hydrolytic stability, percentage of prodrug remaining after 2 h ([7]; PBS pH 7.4, 37 °C): 8% | IC50 (GBM cell lines; all cell lines of the expanded GBM panel): < 100 µM

NC(=O)c1ncn2c(=O)n(CCCl)nnc12 [MTZ, mitozolomide]
cytotoxicity (in words) (U87 cells): robust cytotoxicity | cytotoxicity (in words) (T98G cells; 7 days): robust cytotoxicity

C=CC=O [acrolein]
DNA alkylation (in words) (linearized pBR322 DNA): no evidence of alkylation | DNA interstrand cross-linking (in words) (linearized pBR322 DNA): interstrand cross-linking

CC(C)n1nnc2c(C(N)=O)ncn2c1=O [Compound 4]
cytotoxicity (in words) (U87 cells): inactive | cytotoxicity (in words) (T98G cells; 7 days): inactive

COS(C)(=O)=O [MMS, methylmethanesulfonate]
DNA alkylation (in words) (linearized pBR322 DNA): cause DNA streaking

CC(C)(C)Cn1nnc2c(C(N)=O)ncn2c1=O [Compound 6]
cytotoxicity (in words) (U87 cells): inactive | cytotoxicity (in words) (T98G cells; 7 days): inactive
